Square brackets hold non-standard residues; d marks the D form. Ends that are not written are not given here.
Experiments:
[1] = molecular target: MC1 receptor (B16/F1 melanoma cells) (Mus musculus, UniProt Q01727); conditions: read-out: MC1 receptor binding affinity; cited from earlier work
B16/F1 melanoma cells = assay: Clonogenic cytotoxicity; format: cell-based, murine; conditions: 0.1 μM peptide, 3 h incubation at 37 °C, colonies over 6 days
How it was run: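 B16/F1 cells seeded at 200 cells/well and held overnight at 37 °C. After a wash with RPMI 1640, cells were exposed for 3 h at 37 °C to 0.1 μM test peptide in medium; controls received medium only. After two PBS washes, colonies grew for 6 days with medium changed every other day. Cells were fixed in methanol:glacial acetic acid (3:1) and hematoxylin-stained; colonies >50 cells scored as survivors. Survival normalized to untreated (100%); unpaired Student's t-test.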

MC1 receptor (B16/F1 melanoma cells), sequence (Q01727 whole entry): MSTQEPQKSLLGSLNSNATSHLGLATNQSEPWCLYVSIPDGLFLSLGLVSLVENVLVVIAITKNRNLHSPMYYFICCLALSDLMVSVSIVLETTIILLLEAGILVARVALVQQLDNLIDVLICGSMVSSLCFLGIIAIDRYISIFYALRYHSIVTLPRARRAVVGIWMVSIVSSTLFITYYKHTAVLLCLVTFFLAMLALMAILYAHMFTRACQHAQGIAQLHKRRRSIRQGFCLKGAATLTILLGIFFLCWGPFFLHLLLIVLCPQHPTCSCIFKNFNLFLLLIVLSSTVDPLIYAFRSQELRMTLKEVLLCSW

Row | Substance | IC50 [1] | decrease in clonogenic survival compared to untreated group (B16/F1 melanoma cells)
1 | [Cys^3,4,10, D-Phe^7, Arg^11]α-MSH3-13 (CCEH[dF]RWCRPV; not fully specified (C-terminus); ends and bridges not checked) [(Arg^11)CCMSH] | 1.7 nM | 
2 | [Cys^3,4,10, D-Phe^7, Arg^11]α-MSH3-13 [(Arg^11)CCMSH] |  | 11%
